Source: paper PMC11327602 (Heliyon, 2024)
“And” between values parts separate entries of the source, which are not always exact repeats. Equal entries are not always repeated.

Tests used:
jack bean urease = jack bean urease (Canavalia ensiformis, UniProt P07374); assay: Urease inhibition assay; format: biochemical; settings: for IC50: Enzyme (SEM ±) J.B Urease, IC50, mean ± SEM, 3 experiments
[1] = biological target: Bacillus Pasteurii urease (Sporosarcina pasteurii, UniProt P41020); assay: Urease inhibition assay; format: biochemical; settings: Enzyme (SEM ±) B.P Urease, IC50, mean ± SEM, 3 experiments
Bacillus Pasteurii urease, sequence (P41020 whole entry): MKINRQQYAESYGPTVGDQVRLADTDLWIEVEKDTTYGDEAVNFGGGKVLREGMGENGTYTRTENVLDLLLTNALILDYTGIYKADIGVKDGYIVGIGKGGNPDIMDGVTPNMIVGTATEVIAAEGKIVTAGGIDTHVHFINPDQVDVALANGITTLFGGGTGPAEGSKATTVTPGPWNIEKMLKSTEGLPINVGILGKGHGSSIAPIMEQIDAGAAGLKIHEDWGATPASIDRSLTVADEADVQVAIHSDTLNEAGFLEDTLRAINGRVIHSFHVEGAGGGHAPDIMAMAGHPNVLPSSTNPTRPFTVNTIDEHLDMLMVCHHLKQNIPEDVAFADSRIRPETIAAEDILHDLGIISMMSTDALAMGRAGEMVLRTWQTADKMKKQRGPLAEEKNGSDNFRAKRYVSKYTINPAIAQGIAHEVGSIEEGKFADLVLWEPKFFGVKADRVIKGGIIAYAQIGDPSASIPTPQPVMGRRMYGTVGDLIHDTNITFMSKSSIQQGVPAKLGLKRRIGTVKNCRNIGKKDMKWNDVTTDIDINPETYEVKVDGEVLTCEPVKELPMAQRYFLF
Bacillus Pasteurii urease, sequence (P41021 whole entry partner): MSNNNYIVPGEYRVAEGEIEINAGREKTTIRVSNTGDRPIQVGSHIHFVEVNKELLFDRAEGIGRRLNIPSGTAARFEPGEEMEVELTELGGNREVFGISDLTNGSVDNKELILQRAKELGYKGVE
Bacillus Pasteurii urease, sequence (P41022 whole entry partner): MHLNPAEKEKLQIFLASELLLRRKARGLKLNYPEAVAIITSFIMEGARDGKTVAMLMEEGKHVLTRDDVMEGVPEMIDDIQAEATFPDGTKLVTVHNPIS

α-Glucosidase = α-Glucosidase (Saccharomyces cerevisiae, UniProt P53341); assay: α-Glucosidase inhibition assay; format: biochemical
α-Glucosidase, sequence (P53341 whole entry): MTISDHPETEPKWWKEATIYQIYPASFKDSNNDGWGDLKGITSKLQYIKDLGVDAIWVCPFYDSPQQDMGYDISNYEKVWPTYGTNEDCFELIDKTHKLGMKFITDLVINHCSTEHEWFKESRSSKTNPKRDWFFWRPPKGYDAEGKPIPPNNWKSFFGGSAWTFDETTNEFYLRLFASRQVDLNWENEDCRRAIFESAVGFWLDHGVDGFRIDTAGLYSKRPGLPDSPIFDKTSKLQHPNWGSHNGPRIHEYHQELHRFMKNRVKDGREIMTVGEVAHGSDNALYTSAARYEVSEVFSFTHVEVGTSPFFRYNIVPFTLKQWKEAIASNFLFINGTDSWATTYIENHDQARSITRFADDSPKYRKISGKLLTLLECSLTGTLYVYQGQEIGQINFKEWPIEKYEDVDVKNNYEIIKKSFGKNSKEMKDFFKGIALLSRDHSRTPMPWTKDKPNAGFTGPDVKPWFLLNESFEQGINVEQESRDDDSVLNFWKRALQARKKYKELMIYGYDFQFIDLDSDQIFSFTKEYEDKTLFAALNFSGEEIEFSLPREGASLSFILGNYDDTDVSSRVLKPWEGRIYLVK
Method in brief: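 Test compound (200–800 μg/mL) pre-incubated 5 min at 37 °C with 2 % w/v starch (sucrose) solution in 0.2 M Tris buffer, pH 8.0. 5 mM p-nitrophenyl-α-D-glucopyranoside added intermittently, then α-glucosidase (1 U/mL), 40 min at 35 °C. Stopped with […]; absorbance read at 405 nm. % inhibition = (control − sample)/control × 100; samples above 50 % taken to IC50.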

[2] = DPPH free radical scavenging activity; settings: for IC50: read-out: DPPH scavenging IC50
ABTS method = settings: for IC50: read-out: ABTS scavenging IC50
[3] = Superoxide anion scavenging assay; settings: for IC50: read-out: superoxide anion scavenging IC50

jack bean urease, sequence (P07374 whole entry, looked up): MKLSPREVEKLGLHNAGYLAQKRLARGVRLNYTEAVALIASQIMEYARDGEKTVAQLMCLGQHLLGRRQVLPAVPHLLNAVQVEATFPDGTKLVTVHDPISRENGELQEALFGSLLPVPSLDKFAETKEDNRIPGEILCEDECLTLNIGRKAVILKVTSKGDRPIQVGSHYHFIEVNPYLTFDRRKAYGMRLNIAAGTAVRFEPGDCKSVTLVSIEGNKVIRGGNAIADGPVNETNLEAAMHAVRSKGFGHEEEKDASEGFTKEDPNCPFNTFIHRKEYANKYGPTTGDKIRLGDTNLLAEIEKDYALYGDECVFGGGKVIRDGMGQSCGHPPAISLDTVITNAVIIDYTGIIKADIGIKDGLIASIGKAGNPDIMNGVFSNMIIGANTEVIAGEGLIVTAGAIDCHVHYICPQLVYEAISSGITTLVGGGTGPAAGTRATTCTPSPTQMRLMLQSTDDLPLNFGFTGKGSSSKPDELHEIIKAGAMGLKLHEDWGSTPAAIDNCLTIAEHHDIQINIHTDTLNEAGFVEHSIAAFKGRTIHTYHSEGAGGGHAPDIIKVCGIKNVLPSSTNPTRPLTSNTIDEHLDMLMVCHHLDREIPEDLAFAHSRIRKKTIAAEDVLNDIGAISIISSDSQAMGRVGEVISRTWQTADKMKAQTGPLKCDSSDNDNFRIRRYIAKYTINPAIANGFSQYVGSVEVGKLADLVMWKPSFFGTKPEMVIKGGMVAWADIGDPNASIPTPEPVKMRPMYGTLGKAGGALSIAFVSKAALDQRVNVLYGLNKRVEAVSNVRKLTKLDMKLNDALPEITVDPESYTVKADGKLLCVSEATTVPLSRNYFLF

Types of inhibition (urease) (jack bean urease)	IC50 (jack bean urease)	IC50 [1]	Type of Inhibition (α-glucosidase and α-amylase) (α-Glucosidase)	IC50 [2]	IC50 (ABTS method)	IC50 [3]	SMILES	DPPH % Scavenging ([2]; 25 μM)	DPPH % Scavenging ([2]; 50 μM)	DPPH % Scavenging ([2]; 75 μM)	DPPH % Scavenging ([2]; 100 μM)	ABTS % Scavenging (ABTS method; 10 μM)	ABTS % Scavenging (ABTS method; 20 μM)	ABTS % Scavenging (ABTS method; 30 μM)	ABTS % Scavenging (ABTS method; 40 μM)	ABTS % Scavenging (ABTS method; 50 μM)	superoxide anion % scavenging ([3]; 25 μM)	superoxide anion % scavenging ([3]; 50 μM)	superoxide anion % scavenging ([3]; 75 μM)	superoxide anion % scavenging ([3]; 100 μM)	further results
Non-competitive	46.02 ± 0.05 µM	51.39 ± 0.11 µM	Non-competitive	66.3 ± 0.2 µM	46.13 ± 0.13 µM	60 ± 0.05 µM	C=CCN(c1nccs1)S(=O)(=O)c1ccc(F)cc1 [Compound 31, N-Allyl-4-fluoro-N-(thiazol-2-yl)benzenesulfonamide]	34.02 ± 0.1%	43.1 ± 0.13%	73.2 ± 0.5%	90.5 ± 0.11%	29.31 ± 0.2%	37.15 ± 0.28%	41.11 ± 0.39%	47.12 ± 0.17%	73.04 ± 0.12%	25 ± 0.11%	46 ± 0.05%	79 ± 0.33%	104 ± 0.22%	–
Non-competitive	52.1 ± 1.12 µM	57.89 ± 0.18 µM	Non-competitive	46.2 ± 0.01 µM	31.01 ± 0.09 µM	49 ± 0.12 µM	C=CCN(c1nccs1)S(=O)(=O)c1ccc([N+](=O)[O-])cc1 [Compound 32, N-Allyl-4-nitro-N-(thiazol-2-yl)benzenesulfonamide]	39.2 ± 0.2%	53.5 ± 0.3%	64.4 ± 0.01%	88.2 ± 0.2%	12.02 ± 0.03%	25.03 ± 0.01%	49.01 ± 0.09%	75.03 ± 0.02%	94.06 ± 0.21%	15 ± 0.05%	32 ± 0.02%	67 ± 0.11%	97 ± 0.51%	inhibition against both enzymes (J.B. and B.P urease), in words (jack bean urease): weak inhibition
Non-competitive	22.1 ± 0.29 µM	25.09 ± 0.14 µM	Competitive	~34.4 µM and 34.4 µM	~35.1 µM	38 ± 0.55 µM	Cc1ccc(S(=O)(=O)N(C)c2nccs2)cc1 [Compound 33, N,4-Dimethyl-N-(thiazol-2-yl)benzenesulfonamide]	30.2 ± 0.2%	37.4 ± 0.1%	65.6 ± 0.01%	88.3 ± 0.2%	29.02 ± 0.08%	41.07 ± 0.03%	49.08 ± 0.01%	72.02 ± 0.07%	–	20 ± 0.01%	51 ± 0.03%	60 ± 0.15%	99 ± 0.18%	inhibition against both enzymes (α-glucosidase and α-amylase), in words (α-Glucosidase): weak inhibition
Competitive	16 ± 0.21 µM	18.7 µM	Non-competitive	45.5 ± 0.05 µM	47.1 µM	52.1 ± 0.01 µM	COc1ccc(S(=O)(=O)N(C)c2nccs2)cc1 [Compound 34, 4-Methoxy-N-methyl-N-(thiazol-2-yl)benzenesulfonamide]	29.2 ± 0.01%	69.6 ± 0.2%	78.4 ± 0.2%	94.8 ± 0.03%	27.2 ± 0.01%	35.6 ± 0.2%	46.4 ± 0.2%	69.8 ± 0.03%	80.1 ± 0.08%	18.2 ± 0.01%	39.6 ± 0.2%	69.4 ± 0.2%	89.8 ± 0.03%	inhibition against both enzymes (α-glucosidase and α-amylase), in words (α-Glucosidase): weak inhibition

Continued, compound first:

SMILES	Types of inhibition (urease) (jack bean urease)	IC50 (jack bean urease)	IC50 [1]	Type of Inhibition (α-glucosidase and α-amylase) (α-Glucosidase)	IC50 [2]	IC50 (ABTS method)	IC50 [3]	DPPH % Scavenging ([2]; 25 μM)	DPPH % Scavenging ([2]; 50 μM)	DPPH % Scavenging ([2]; 75 μM)	DPPH % Scavenging ([2]; 100 μM)	ABTS % Scavenging (ABTS method; 10 μM)	ABTS % Scavenging (ABTS method; 20 μM)	ABTS % Scavenging (ABTS method; 30 μM)	ABTS % Scavenging (ABTS method; 40 μM)	ABTS % Scavenging (ABTS method; 50 μM)	superoxide anion % scavenging ([3]; 25 μM)	superoxide anion % scavenging ([3]; 50 μM)	superoxide anion % scavenging ([3]; 75 μM)	superoxide anion % scavenging ([3]; 100 μM)	further results
O=S(=O)(c1ccc(F)cc1)N(Cc1ccccc1)c1nccs1 [Compound 24, N-benzyl-4-fluoro-N-(thiazol-2-yl)benzenesulfonamide]	Competitive	32.11 ± 0.13 µM	40.88 ± 0.26 µM	Non-competitive	62.5 ± 0.07 µM	42.12 ± 0.21 µM	59 ± 0.16 µM	21.3 ± 0.18%	44.1 ± 0.55%	75.1 ± 0.30%	89.4 ± 0.35%	25.11 ± 0.11%	33.6 ± 0.55%	44.31 ± 0.17%	48.23 ± 0.51%	76.23 ± 0.22%	33 ± 0.21%	45 ± 0.35%	84 ± 0.25%	97 ± 0.15%	inhibition against both enzymes (α-glucosidase and α-amylase), in words (α-Glucosidase): weak inhibition
C=CCN(c1nccs1)S(=O)(=O)c1ccc(C)cc1 [Compound 26, N-Allyl-4-methyl-N-(thiazol-2-yl)benzenesulfonamide]	Non-competitive	30.11 ± 0.07 µM	38.2 ± 0.36 µM	Competitive	~38.3 µM and 38.3 µM	~33 µM and 33 µM	~36 µM and 36 µM	43.2 ± 0.8%	74.8 ± 0.3%	88.5 ± 0.1%	99.2 ± 0.2%	09.02 ± 0.03%	24.03 ± 0.01%	43.08 ± 0.09%	75.07 ± 0.02%	96.06 ± 0.21%	27 ± 0.07%	63 ± 0.01%	73 ± 0.11%	94 ± 0.51%	–
C=CCN(c1nccs1)S(=O)(=O)c1ccc(OC)cc1 [Compound 27, N-allyl-4-methoxy-N-(thiazol-2-yl)benzenesulfonamide]	Competitive	24.1 ± 0.34 µM	26.37 ± 0.22 µM	Non-competitive	~39.2 µM and 39.2 µM	40.05 ± 0.08 µM	45 ± 0.19 µM	33.2 ± 0.01%	59.6 ± 0.2%	75.4 ± 0.2%	91.8 ± 0.03%	10.02 ± 0.05%	19.08 ± 0.03%	43.02 ± 0.09%	70.02 ± 0.11%	93.09 ± 0.02%	25 ± 0.17%	71 ± 0.25%	86 ± 0.03%	93 ± 0.52%	–
C=CCN(c1nccs1)S(=O)(=O)c1ccc(Br)cc1 [Compound 28, N-Allyl-4-bromo-N-(thiazol-2-yl)benzenesulfonamide]	Non-competitive	29.55 ± 0.12 µM	36.1 ± 0.43 µM	Competitive	~48.4 µM and 48.4 µM	~35 µM and 35 µM	~39 µM and 39 µM	48.2 ± 0.09%	70.7 ± 0.01%	85.3 ± 0.3%	91.2 ± 0.06%	10.01 ± 0.02%	27.3 ± 0.05%	48.08 ± 0.9%	55.7 ± 0.22%	99.06 ± 0.25%	25 ± 0.02%	66 ± 0.11%	77 ± 0.18%	99 ± 0.31%	–
C=CCN(c1nccs1)S(=O)(=O)c1ccccc1 [Compound 29, N-allyl-N-(thiazol-2-yl)benzenesulfonamide]	Non-competitive	21.22 ± 0.17 µM	23.02 ± 0.15 µM	Non-competitive	52.5 ± 0.11 µM	43.21 ± 0.15 µM	43 ± 0.17 µM	34.5 ± 0.21%	49.1 ± 0.13%	77.2 ± 0.7%	93.5 ± 0.08%	19.2 ± 0.5%	23.07 ± 0.13%	45.01 ± 0.19%	74.12 ± 0.17%	89.19 ± 0.12%	28 ± 0.07%	73 ± 0.20%	85 ± 0.13%	96 ± 0.32%	–
C=CCN(c1nccs1)S(=O)(=O)c1ccc(Cl)cc1 [Compound 30, N-Allyl-4-chloro-N-(thiazol-2-yl)benzenesulfonamide]	Non-competitive	28.1 ± 0.35 µM	32.3 ± 0.37 µM	Non-competitive	52.3 ± 0.21 µM	37.6 ± 0.01 µM	43 ± 0.09 µM	38.5 ± 0.19%	46.1 ± 0.11%	77.2 ± 0.13%	81.2 ± 0.15%	23.11 ± 0.02%	40.3 ± 0.53%	46.01 ± 0.19%	59.5 ± 0.20%	87.11 ± 0.15%	29 ± 0.34%	63 ± 0.01%	79 ± 0.11%	87 ± 0.21%	–
